Experimental data from ChEMBL document CHEMBL1165985, “Dihydro-beta-agarofuran sesquiterpenes and pentacyclic triterpenoids from the root bark of Osyris lanceolata” (2010).
The source made the active and inactive calls. The rule behind the calls is not given here.

How the values were obtained:
[1] = test system: Bacillus subtilis; experiment: Antimicrobial activity against Bacillus subtilis ATCC 6633 by agar overlay technique; type: functional
In short: (§1)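 Adapted agar overlay technique. Strains came from a university microbiology collection. Media were nutrient broth, nutrient agar, mycological peptone and Sabouraud dextrose agar.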

[2] = test system: Staphylococcus aureus; experiment: Antimicrobial activity against Staphylococcus aureus ATCC 9144 by agar overlay technique; type: functional; in short: as §1
[3] = test system: Pseudomonas aeruginosa; experiment: Antimicrobial activity against Pseudomonas aeruginosa NCTC 10332 by agar overlay technique; type: functional; in short: as §1
[4] = test system: Escherichia coli; experiment: Antimicrobial activity against Escherichia coli ATCC 11229 by agar overlay technique; type: functional; in short: as §1
[5] = test system: Candida albicans; experiment: Antimicrobial activity against Candida albicans ATCC 10231 by agar overlay technique; type: functional; in short: as §1
[6] = test system: Radical scavenging activity; experiment: Antioxidant activity assessed as DPPH radical scavenging activity after 30 mins; type: functional
In short: (§2)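 Semiquantitative TLC-based DPPH radical scavenging, followed over an 8 h period with readings at 30 min, 2 h and 8 h. Activity is expressed as the minimum inhibitory quantity (MIQ, µg) on the plate. Run in duplicate.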

[7] = test system: Radical scavenging activity; experiment: Antioxidant activity assessed as DPPH radical scavenging activity after 2 hrs; type: functional; in short: as §2
[8] = test system: Radical scavenging activity; experiment: Antioxidant activity assessed as DPPH radical scavenging activity after 8 hrs; type: functional; in short: as §2
[9] = test system: Bacillus subtilis; experiment: Antimicrobial activity against Bacillus subtilis ATCC 6633 at 100 ug by agar overlay technique; type: functional, organism-based
[10] = test system: Staphylococcus aureus; experiment: Antimicrobial activity against Staphylococcus aureus ATCC 9144 at 100 ug by agar overlay technique; type: functional, organism-based
[11] = test system: Pseudomonas aeruginosa; experiment: Antimicrobial activity against Pseudomonas aeruginosa NCTC 10332 at 100 ug by agar overlay technique; type: functional, organism-based

SMILES	MIC [1] [µg]	MIC [2] [µg]	MIC [3] [µg]	MIC [4] [µg]	MIC [5] [µg]	MIC [6]	MIC [7]	MIC [8] [µg]	Activity [9]	Activity [10]	Activity [11]
C[C@@H]1CC[C@H](OC(=O)c2ccoc2)[C@@]2(C)[C@@H](OC(=O)c3ccoc3)C[C@@H]3C[C@]12OC3(C)C	0.5	10	0.5	10	0.01	inactive	10 µg	10			
C[C@@H]1CC(=O)[C@H](OC(=O)c2ccoc2)[C@@]2(C)[C@@H](OC(=O)c3ccoc3)C[C@@H]3C[C@]12OC3(C)C	10	50	10	10	0.5	inactive	10 µg	10			
CC1=CC(=O)[C@H](OC(=O)c2ccoc2)[C@@]2(C)[C@@H](OC(=O)c3ccoc3)C[C@@H]3C[C@]12OC3(C)C				50	10	inactive	50 µg	10	inactive	inactive	inactive
C[C@H]1C(=O)CC[C@@H]2[C@]1(C)CC[C@H]1[C@@]2(C)CC[C@@]2(C)[C@H]3C[C@@](C)(C(=O)O)CC[C@]3(C)CC[C@]12C [OCTANDRONIC ACID]	0.01	0.5	0.01	0.01	0.01	inactive	inactive	10			
C=C(C)[C@@H]1CC[C@]2(C)[C@H](CC=C3[C@@H]4C[C@](C)(C(=O)O)CC[C@]4(C)CC[C@]32C)[C@@]1(C)CCC(=O)O	0.01	0.001	0.01	0.01	0.001	inactive	inactive	10			
O=C1O[C@H]([C@@H](O)CO)C(O)=C1O						10 µg	0.5 µg	0.01			
O=C(N[C@H](CO)[C@H](O)c1ccc([N+](=O)[O-])cc1)C(Cl)Cl [CHLORAMPHENICOL]	0.001	0.001	0.001	0.001							
O=C(O)c1cc(O)c(O)c(O)c1						0.01 µg	0.01 µg	0.01			
Clc1ccc(COC(Cn2ccnc2)c2ccc(Cl)cc2Cl)c(Cl)c1 (stereo unspecified) [MICONAZOLE]					0.001						
